According to ChEMBL document CHEMBL4393677, “Comparative analysis of pyrimidine substituted aminoacyl-sulfamoyl nucleosides as potential inhibitors targeting class I aminoacyl-tRNA synthetases” (Eur J Med Chem, 2019):
The source made the active and inactive calls. No cut-off for these calls is given here.

Tests used:
[1] = biological target: T1, Tyrosine--tRNA ligase (Escherichia coli (strain K12)) (UniProt P0AGJ9); experiment: Inhibition of tyrRS in Escherichia coli NCIB 8743 S30 extract assessed as aminoacylation at 250 nM incubated for 5 mins in presence of 14C-labeled tyrosine by liquid scintillation counting method relative to control; parameters: scale not given: the % may be the effect or the level left
T1 sequence (whole entry): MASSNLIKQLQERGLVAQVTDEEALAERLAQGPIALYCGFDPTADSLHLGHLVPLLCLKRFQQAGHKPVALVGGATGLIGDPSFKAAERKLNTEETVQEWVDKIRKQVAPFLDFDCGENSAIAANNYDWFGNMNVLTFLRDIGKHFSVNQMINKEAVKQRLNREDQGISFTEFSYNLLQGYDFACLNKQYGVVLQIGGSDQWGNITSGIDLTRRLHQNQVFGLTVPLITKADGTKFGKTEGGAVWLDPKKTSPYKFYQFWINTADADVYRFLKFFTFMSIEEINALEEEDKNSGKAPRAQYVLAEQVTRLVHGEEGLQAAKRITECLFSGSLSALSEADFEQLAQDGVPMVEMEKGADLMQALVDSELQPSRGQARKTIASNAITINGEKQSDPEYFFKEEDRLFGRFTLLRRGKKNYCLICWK
Method in brief: (§1)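 S30 extract from cells grown in LB at 37 °C to OD600 1.2, sonicated, twice clarified; diluted 10-fold. Inhibitor (5 µM stock) preincubated 5 min with extract, then aminoacylation at 37 °C with 30 mM Tris pH 8.0, 1 mM DTT, 5 g/L tRNA, 3 mM ATP, 30 mM KCl, 8 mM MgCl₂, ¹⁴C-Ile 15 µM or ¹⁴C-Tyr 9.66 µM; quenched at 1 min, TCA filters counted. Activity relative to no-inhibitor extract; mean of three.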

[2] = biological target: T1, Tyrosine--tRNA ligase (Escherichia coli (strain K12)); experiment: Inhibition of tyrRS in Escherichia coli BL21 (DE3) pLysS S30 extract over expressing YhhY incubated for 5 to 60 mins in presence of 14C-labeled tyrosine by liquid scintillation counting method
[3] = biological target: Isoleucine--tRNA ligase (Escherichia coli K-12) (UniProt P00956); experiment: Inhibition of ileRS in Escherichia coli BL21 (DE3) pLysS S30 extract over expressing RimI incubated for 5 to 60 mins in presence of 14C-labeled isoleucine and acetyl-CoA by liquid scintillation counting method
Isoleucine--tRNA ligase (Escherichia coli K-12), sequence (P00956 whole entry): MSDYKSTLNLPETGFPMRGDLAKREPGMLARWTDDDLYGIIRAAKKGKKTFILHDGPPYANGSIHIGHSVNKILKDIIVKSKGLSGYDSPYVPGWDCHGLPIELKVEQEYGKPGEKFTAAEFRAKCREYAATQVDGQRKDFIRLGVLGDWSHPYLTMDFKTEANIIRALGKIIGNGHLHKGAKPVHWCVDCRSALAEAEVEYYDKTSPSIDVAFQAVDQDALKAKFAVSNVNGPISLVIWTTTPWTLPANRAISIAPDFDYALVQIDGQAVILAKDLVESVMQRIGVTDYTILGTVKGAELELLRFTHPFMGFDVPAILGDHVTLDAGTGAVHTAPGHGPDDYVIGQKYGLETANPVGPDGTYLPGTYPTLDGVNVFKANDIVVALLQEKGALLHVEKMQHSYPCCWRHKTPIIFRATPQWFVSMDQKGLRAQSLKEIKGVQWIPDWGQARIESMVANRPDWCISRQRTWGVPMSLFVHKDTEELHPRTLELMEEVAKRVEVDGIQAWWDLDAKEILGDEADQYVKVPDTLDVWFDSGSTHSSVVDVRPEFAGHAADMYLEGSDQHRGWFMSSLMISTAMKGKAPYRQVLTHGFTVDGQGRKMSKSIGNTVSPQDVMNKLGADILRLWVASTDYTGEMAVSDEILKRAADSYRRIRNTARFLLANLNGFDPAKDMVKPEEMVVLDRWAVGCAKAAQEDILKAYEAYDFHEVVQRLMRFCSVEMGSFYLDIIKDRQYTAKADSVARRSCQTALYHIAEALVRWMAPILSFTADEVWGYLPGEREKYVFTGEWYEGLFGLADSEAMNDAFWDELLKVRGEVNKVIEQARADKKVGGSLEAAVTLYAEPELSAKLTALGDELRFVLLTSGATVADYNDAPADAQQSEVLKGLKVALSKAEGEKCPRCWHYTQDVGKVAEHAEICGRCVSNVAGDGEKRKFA

[4] = biological target: Isoleucine--tRNA ligase (Escherichia coli K-12) (UniProt P00956); experiment: Inhibition of ileRS in Escherichia coli BL21 (DE3) pLysS S30 extract over expressing SUMO incubated for 5 to 60 mins in presence of 14C-labeled isoleucine and acetyl-CoA by liquid scintillation counting method
[5] = biological target: T1, Tyrosine--tRNA ligase (Escherichia coli (strain K12)); experiment: Inhibition of tyrRS in Escherichia coli BL21 (DE3) pLysS S30 extract over expressing SUMO incubated for 5 to 60 mins in presence of 14C-labeled tyrosine by liquid scintillation counting method
[6] = biological target: T1, Tyrosine--tRNA ligase (Escherichia coli (strain K12)); experiment: Inhibition of tyrRS in Escherichia coli BL21 (DE3) pLysS S30 extract over expressing RimI incubated for 5 to 60 mins in presence of 14C-labeled tyrosine by liquid scintillation counting method
Tyrosine--tRNA ligase = biological target: T2, Tyrosine--tRNA ligase (Escherichia coli (strain K12), UniProt P0AGJ9); experiment: Inhibition of purified Escherichia coli BL21 (DE3) tyrRS incubated for 10 mins in presence of 14C-labeled tyrosine by radiolabel transfer assay; conditions: read-out: Ki(app)
T2 sequence (P0AGJ9 whole entry): T1 sequence (whole entry)

Leucine--tRNA ligase = Leucine--tRNA ligase (Escherichia coli (strain K12), UniProt P07813); experiment: Inhibition of purified Escherichia coli BL21 (DE3) leuRS incubated for 10 mins in presence of 14C-labeled leucine by radiolabel transfer assay; conditions: read-out: Ki(app)
Leucine--tRNA ligase, sequence (P07813 whole entry): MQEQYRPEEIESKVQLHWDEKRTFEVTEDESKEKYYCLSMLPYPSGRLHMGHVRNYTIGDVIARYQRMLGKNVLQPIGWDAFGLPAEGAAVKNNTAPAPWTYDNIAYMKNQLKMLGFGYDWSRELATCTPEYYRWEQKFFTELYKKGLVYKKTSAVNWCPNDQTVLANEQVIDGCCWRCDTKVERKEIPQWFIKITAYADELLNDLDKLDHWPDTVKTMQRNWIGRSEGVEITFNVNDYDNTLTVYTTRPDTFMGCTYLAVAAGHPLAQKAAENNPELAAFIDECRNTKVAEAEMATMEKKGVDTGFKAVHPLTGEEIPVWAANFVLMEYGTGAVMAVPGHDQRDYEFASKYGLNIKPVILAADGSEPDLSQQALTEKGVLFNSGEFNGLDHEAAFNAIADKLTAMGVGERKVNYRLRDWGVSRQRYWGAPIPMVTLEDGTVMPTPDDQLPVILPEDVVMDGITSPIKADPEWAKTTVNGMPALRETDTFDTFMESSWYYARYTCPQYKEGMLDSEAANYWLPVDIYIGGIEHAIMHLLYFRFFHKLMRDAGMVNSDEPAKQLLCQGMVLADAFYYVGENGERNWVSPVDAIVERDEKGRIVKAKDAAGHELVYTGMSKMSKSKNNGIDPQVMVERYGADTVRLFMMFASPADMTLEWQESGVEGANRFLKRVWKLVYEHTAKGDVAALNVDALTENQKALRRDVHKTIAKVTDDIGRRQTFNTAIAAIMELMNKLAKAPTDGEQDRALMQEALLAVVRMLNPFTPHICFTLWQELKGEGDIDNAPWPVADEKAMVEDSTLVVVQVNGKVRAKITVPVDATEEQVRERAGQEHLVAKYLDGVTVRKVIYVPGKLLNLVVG

[7] = biological target: T1, Tyrosine--tRNA ligase (Escherichia coli (strain K12)); experiment: Inhibition of tyrRS in Escherichia coli BL21 (DE3) pLysS S30 extract over expressing RimL incubated for 5 to 60 mins in presence of 14C-labeled tyrosine by liquid scintillation counting method relative to control
[8] = Stability of compound in Escherichia coli NCIB 8743 S30 extract assessed as compound degradation at 0.25 uM in presence of 14C-labeled isoleucine and acetyl-CoA by liquid scintillation counting method; type: ADME, subcellular
Method in brief: (§2)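 Inhibitor (5 μM stock) incubated at 37 °C up to 48 h with S30 extract (1:3), or with extract plus acetyl-CoA (10 mM stock) (1:1:3). Aliquots at set times added to aminoacylation mix (30 mM Tris pH 8.0, 1 mM DTT, tRNA, 3 mM ATP, 30 mM KCl, 8 mM MgCl₂, 10 μM ¹⁴C-isoleucine) at 37 °C; quenched after 1 min, ileRS activity by scintillation counting.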

[9] = biological target: Isoleucine--tRNA ligase (Escherichia coli K-12) (UniProt P00956); experiment: Inhibition of ileRS in Escherichia coli BL21 (DE3) pLysS S30 extract over expressing YhhY incubated for 5 mins in presence of 14C-labeled isoleucine and acetyl-CoA by liquid scintillation counting method
[10] = biological target: Leucine--tRNA ligase (Escherichia coli (strain K12)) (UniProt P07813); experiment: Inhibition of leuRS in Escherichia coli BL21 (DE3) pLysS S30 extract over expressing YhhY incubated for 5 mins in presence of 14C-labeled leucine by liquid scintillation counting method
Leucine--tRNA ligase (Escherichia coli (strain K12)), sequence (P07813 whole entry): as above

[11] = biological target: Isoleucine--tRNA ligase (Escherichia coli K-12) (UniProt P00956); experiment: Inhibition of ileRS in Escherichia coli BL21 (DE3) pLysS S30 extract over expressing RimL incubated for 5 to 60 mins in presence of 14C-labeled isoleucine and acetyl-CoA by liquid scintillation counting method
[12] = Stability of compound in Escherichia coli NCIB 8743 S30 extract assessed as compound degradation incubated for 48 hr in presence of 14C-labeled isoleucine and acetyl-CoA by liquid scintillation counting method; type: ADME, subcellular; method in brief: as §2
[13] = Stability of compound in Escherichia coli NCIB 8743 S30 extract assessed as compound degradation incubated for 1 hr n presence of 14C-labeled isoleucine and acetyl-CoA by liquid scintillation counting method; type: ADME, subcellular; method in brief: as §2
[14] = Stability of compound in Escherichia coli BL21 (DE3) pLysS S30 extract assessed as compound degradation at 0.25 uM in presence of 14C-labeled isoleucine and acetyl-CoA by liquid scintillation counting method; type: ADME, subcellular
[15] = biological target: Isoleucine--tRNA ligase (Escherichia coli K-12) (UniProt P00956); experiment: Inhibition of ileRS in Escherichia coli NCIB 8743 S30 extract assessed as aminoacylation at 250 nM incubated for 5 mins in presence of 14C-labeled isoleucine by liquid scintillation counting method relative to control; parameters: scale not given: the % may be the effect or the level left; method in brief: as §1
Isoleucine--tRNA ligase = Isoleucine--tRNA ligase (Escherichia coli K-12, UniProt P00956); experiment: Inhibition of purified Escherichia coli BL21 (DE3) ileRS incubated for 10 mins in presence of 14C-labeled isoleucine by radiolabel transfer assay; conditions: read-out: Ki(app)
Isoleucine--tRNA ligase, sequence (P00956 whole entry): as the sequence (P00956 whole entry) above

[16] = biological target: Leucine--tRNA ligase (Escherichia coli (strain K12)) (UniProt P07813); experiment: Inhibition of leuRS in Escherichia coli BL21 (DE3) pLysS S30 extract over expressing YhhY incubated for 60 mins in presence of 14C-labeled leucine by liquid scintillation counting method
[17] = biological target: Isoleucine--tRNA ligase (Escherichia coli K-12) (UniProt P00956); experiment: Inhibition of ileRS in Escherichia coli BL21 (DE3) pLysS S30 extract over expressing YhhY incubated for 60 mins in presence of 14C-labeled isoleucine and acetyl-CoA by liquid scintillation counting method

Nc1ccn([C@@H]2O[C@H](COS(=O)(=O)NC(=O)[C@@H](N)Cc3ccc(O)cc3)[C@@H](O)[C@H]2O)c(=O)n1
Activity [1]: inactive
inhibition [2]: inactive
inhibition [3]: Active
inhibition [4]: Active
inhibition [5]: Active
inhibition [6]: Active
Ki (Tyrosine--tRNA ligase): 1480 nM

CC(C)C[C@H](N)C(=O)NS(=O)(=O)OC[C@H]1O[C@@H](n2ccc(=O)n(C)c2=O)[C@H](O)[C@@H]1O
Ki (Leucine--tRNA ligase): 29.5 nM

N[C@@H](Cc1ccc(O)cc1)C(=O)NS(=O)(=O)OC[C@H]1O[C@@H](n2ccc(=O)[nH]c2=O)[C@H](O)[C@@H]1O
Activity [1]: 37 to 62%
inhibition [2]: Active
inhibition [3]: Active
inhibition [4]: Active
inhibition [5]: Active
inhibition [6]: Active
Ki (Tyrosine--tRNA ligase): 43.4 nM
inhibition [7]: Active

Cn1c(=O)ccn([C@@H]2O[C@H](COS(=O)(=O)NC(=O)[C@@H](N)Cc3ccc(O)cc3)[C@@H](O)[C@H]2O)c1=O
Activity [1]: 37 to 62%
Ki (Tyrosine--tRNA ligase): 149 nM

CC[C@H](C)[C@H](N)C(=O)NS(=O)(=O)OC[C@H]1O[C@@H](n2ccc(=O)[nH]c2=O)[C@H](O)[C@@H]1O
Stability [8]: Stable
inhibition [9]: Active
inhibition [10]: Active
inhibition [11]: inactive
Stability [12]: Stable
inhibition [3]: Active
inhibition [4]: Active
Stability [13]: Stable
Stability [14]: Stable
inhibition [5]: Active
Activity [15]: 5 to 14%
inhibition [6]: Active
Ki (Isoleucine--tRNA ligase): 55 nM
inhibition [16]: inactive
inhibition [17]: inactive

CC[C@H](C)[C@H](N)C(=O)NS(=O)(=O)OC[C@H]1O[C@@H](n2ccc(=O)n(C)c2=O)[C@H](O)[C@@H]1O
Stability [12]: Stable
Stability [13]: Stable
Activity [15]: 17 to 34%
Ki (Isoleucine--tRNA ligase): 1040 nM

CC(C)C[C@H](N)C(=O)NS(=O)(=O)OC[C@H]1O[C@@H](n2ccc(=O)[nH]c2=O)[C@H](O)[C@@H]1O
Ki (Leucine--tRNA ligase): 20.8 nM
inhibition [11]: inactive
inhibition [3]: Active
inhibition [4]: Active
inhibition [5]: Active
inhibition [6]: Active

CC[C@H](C)[C@H](N)C(=O)NS(=O)(=O)OC[C@H]1O[C@@H](n2ccc(N)nc2=O)[C@H](O)[C@@H]1O
inhibition [9]: Active
inhibition [10]: Active
inhibition [11]: inactive
Stability [12]: Stable
inhibition [3]: Active
inhibition [4]: Active
Stability [13]: Stable
inhibition [5]: Active
Activity [15]: 5 to 14%
inhibition [6]: Active
Ki (Isoleucine--tRNA ligase): 17.2 nM
inhibition [16]: inactive
inhibition [17]: inactive

CC(C)C[C@H](N)C(=O)NS(=O)(=O)OC[C@H]1O[C@@H](n2cnc3c(N)ncnc32)[C@H](O)[C@@H]1O
inhibition [11]: inactive
inhibition [3]: Active
inhibition [4]: Active
inhibition [5]: Active
inhibition [6]: Active

CC[C@H](C)[C@H](N)C(=O)NS(=O)(=O)OC[C@H]1O[C@@H](n2cnc3c(N)ncnc32)[C@H](O)[C@@H]1O
Stability [8]: Stable
inhibition [9]: Active
inhibition [10]: Active
inhibition [11]: inactive
Stability [12]: Stable
inhibition [3]: Active
inhibition [4]: Active
Stability [13]: Stable
Stability [14]: Stable
inhibition [5]: Active
Activity [15]: 0.05 to 1.8%
inhibition [6]: Active
inhibition [16]: Active
inhibition [17]: inactive

Nc1ncnc2c1ncn2[C@@H]1O[C@H](COS(=O)(=O)NC(=O)[C@@H](N)Cc2ccc(O)cc2)[C@@H](O)[C@H]1O
Activity [1]: 0.05 to 1.8%
inhibition [2]: Active
inhibition [3]: Active
inhibition [4]: Active
inhibition [5]: Active
inhibition [6]: Active
inhibition [7]: Active

CC(C)C[C@H](N)C(=O)NS(=O)(=O)OC[C@H]1O[C@@H](n2ccc(N)nc2=O)[C@H](O)[C@@H]1O
Ki (Leucine--tRNA ligase): 9.8 nM
inhibition [11]: inactive
inhibition [3]: Active
inhibition [4]: Active
inhibition [5]: Active
inhibition [6]: Active
